Test results reported in ChEMBL document CHEMBL4152304, “Design, synthesis and anticancer activity of fluorocyclopentenyl-purines and - pyrimidines” (Eur J Med Chem, 2018).

How the values were obtained:
Type in all cases: functional, cell-based
[1] = test system: HCT-116; test: Cytotoxicity against human HCT116 cells assessed as decrease in cell viability after 72 hrs by SRB assay; conditions: HCT-116, 72 h
Method in brief: (§1)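 Cells from the Korean Cell Line Bank were grown in RPMI 1640 with 10% FBS and penicillin/streptomycin/amphotericin B at 37 °C under 5% CO2. They were seeded at 5 × 10^4 cells/mL and exposed to a range of compound concentrations for 72 h. Cells were fixed in 10% TCA and stained with 0.4% SRB in 1% acetic acid. Dye was dissolved in 10 mM Tris (pH 10.0) and read at A515. Viability is relative to vehicle; IC50 by nonlinear regression.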

[2] = test system: A549; test: Cytotoxicity against human A549 cells assessed as decrease in cell viability after 72 hrs by SRB assay; conditions: A549, 72 h; method in brief: as §1
[3] = test system: SNU-638; test: Cytotoxicity against human SNU638 cells assessed as decrease in cell viability after 72 hrs by SRB assay; conditions: SNU-638, 72 h; method in brief: as §1
[4] = test system: SK-HEP1; test: Cytotoxicity against human SKHEP1 cells assessed as decrease in cell viability after 72 hrs by SRB assay; conditions: SK-HEP1, 72 h
Method in brief: (§2)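 Maintained in DMEM with 10% FBS and penicillin/streptomycin/amphotericin B at 37 °C in humidified 5% CO2; cell lines from the Korean Cell Line Bank. Plated at 5 × 10^4 cells/mL and treated with various concentrations for 72 h. Then 10% TCA fixation, 0.4% SRB staining in 1% acetic acid, solubilisation in 10 mM Tris pH 10.0 and absorbance at 515 nm. Viability is versus vehicle control; IC50 from nonlinear regression.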

[5] = test system: MDA-MB-231; test: Cytotoxicity against human MDA-MB-231 cells assessed as decrease in cell viability after 72 hrs by SRB assay; conditions: MDA-MB-231, 72 h; method in brief: as §2
[6] = test system: PC-3; test: Cytotoxicity against human PC3 cells assessed as decrease in cell viability after 72 hrs by SRB assay; conditions: PC-3, 72 h; method in brief: as §1

| Compound | IC50 [1] [µM] | IC50 [2] [µM] | IC50 [3] [µM] | IC50 [4] [µM] | IC50 [5] [µM] | IC50 [6] [µM] |
| --- | --- | --- | --- | --- | --- | --- |
| OCC1=C(F)[C@@H](n2cnc3c(NC4CC4)ncnc32)[C@H](O)[C@@H]1O | > 100 | > 100 | > 100 | > 100 | > 100 | > 100 |
| Nc1nc(=O)n([C@@H]2C(F)=C(CO)[C@@H](O)[C@H]2O)cc1F | > 100 | > 100 | > 100 | > 100 | > 100 | > 100 |
| Nc1nc(O)c2ncn([C@@H]3C(F)=C(CO)[C@@H](O)[C@H]3O)c2n1 | > 100 | > 100 | > 100 | > 100 | > 100 | > 100 |
| Nc1nc(=O)n([C@@H]2C(F)=C(CO)[C@@H](O)[C@H]2O)cc1Br | > 100 | > 100 | > 100 | > 100 | > 100 | > 100 |
| OCC1=C(F)[C@@H](n2cnc3c(O)ncnc32)[C@H](O)[C@@H]1O | > 100 | > 100 | > 100 | > 100 | > 100 | > 100 |
| O=c1nc(O)c(Br)cn1[C@@H]1C(F)=C(CO)[C@@H](O)[C@H]1O | 33.1 | > 100 | 32 | 75 | 44 | 32 |
| O=c1nc(O)c(Cl)cn1[C@@H]1C(F)=C(CO)[C@@H](O)[C@H]1O | > 100 | > 100 | 86.8 | > 100 | > 100 | 61.9 |
| CC(C)OC(=O)[C@H](C)N[P@](=O)(OCC1=C(F)[C@@H](n2cnc3c(N)ncnc32)[C@H](O)[C@@H]1O)Oc1ccccc1 | 4.57 | 18.6 | 3.05 | 24 | 18.4 | 10.5 |
| Nc1nc(=O)n([C@@H]2C(F)=C(CO)[C@@H](O)[C@H]2O)cc1I | 99.8 | > 100 | 83.7 | > 100 | 79.8 | 82.9 |
| Nc1nc(N)c2ncn([C@@H]3C(F)=C(CO)[C@@H](O)[C@H]3O)c2n1 | 21.9 | 85.4 | 32.2 | > 100 | 22.8 | > 100 |
| CNc1ncnc2c1ncn2[C@@H]1C(F)=C(CO)[C@@H](O)[C@H]1O | 2.14 | 2.39 | 2.28 | 2.76 | 8.05 | 15.3 |
| Nc1nc(=O)n([C@@H]2C(F)=C(CO)[C@@H](O)[C@H]2O)cc1Cl | > 100 | > 100 | > 100 | > 100 | > 100 | > 100 |
| O=c1nc(O)c(F)cn1[C@@H]1C(F)=C(CO)[C@@H](O)[C@H]1O | 52.3 | > 100 | 27.8 | 71.6 | 67.7 | 43.7 |
| O=c1nc(O)c(I)cn1[C@@H]1C(F)=C(CO)[C@@H](O)[C@H]1O | 84.5 | > 100 | 70.2 | > 100 | 55.1 | 46.4 |
| Nc1nc(NC2CC2)c2ncn([C@@H]3C(F)=C(CO)[C@@H](O)[C@H]3O)c2n1 | > 100 | > 100 | > 100 | > 100 | > 100 | > 100 |
| Nc1ccn([C@@H]2O[C@H](CO)[C@@H](O)[C@@H]2O)c(=O)n1 [CYTARABINE] | 4.4 | 1.75 | 1.08 | 1.8 | 10.5 | 48.4 |
| Nc1ncnc2c1ncn2[C@@H]1C=C(CO)[C@@H](O)[C@H]1O [NEOPLANOCIN A] | 1.45 | 2.16 | 0.82 | 2.36 | 0.86 | 2.14 |
